Compound activity (PubChem BioAssay)
eIF4H inh: human eIF4H binding inhibitors, primary screen, translation initiation inhibitor project, biochemical, uHTS, fluorescence polarization. inhibition, % at 35 µM. 290,000 compounds, 0.94% hits. eIF4H fluorescence polarization binding assay;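 also: calls also rest on retests at 20 µM and on dose response follow-up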
VIM-2 inhibitor: VIM-2 metallo-beta-lactamase inhibitors, primary screen, biochemical, epi-absorbance readout, Pseudomonas aeruginosa enzyme; purified VIM-2, nitrocefin hydrolysis, epi-absorbance fluorescence; inhibition, % at 5.6 µM; 290,000 compounds, 0.89% hits; AID 1527, 2009;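 active = inhibition above the mean of all tested compounds plus 3 SD, cutoff set per screening run, cut at about 7.5% in these data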;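 also: red hydrolysis product quenches plate fluorescence so inhibitors raise well fluorescence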
MLLE-PAM2 inh: inhibitors of PABP1 MLLE–PAM2 peptide binding, primary screen, biochemical, fluorescence polarization, FITC-PAM2, GST-MLLE. inhibition, % at 20 µM. AID 588489, 2011. Polyadenylate-binding protein 1 (Homo sapiens), P11940. 360,000 compounds, 0.36% hits; in the data active = inhibition above about 35%, passing the limit was not always enough
PABP polyA inh: PABP poly(A) RNA binding inhibitors, primary screen, biochemical, fluorescence polarization, uHTS. AID 2014, 2009. calls only at 35 µM. 290,000 compounds, 1% hits. Polyadenylate-binding protein 1 (Homo sapiens), P11940;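 also: calls also rest on retests at 20 µM and on dose response follow-up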
IMP-1 inh-1: IMP-1 metallo-beta-lactamase inhibitors, primary screen, biochemical, epi-absorbance readout, Pseudomonas aeruginosa enzyme; purified IMP-1, nitrocefin hydrolysis, epi-absorbance fluorescence; inhibition, % at 5.6 µM; 290,000 compounds, 0.45% hits; metallo-beta-lactamase IMP-1 (Pseudomonas aeruginosa);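 active = inhibition above the mean plus 3 SD of all compounds in the same screening run, cut at about 4.5% in these data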
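System – purified recombinant IMP-1 beta-lactamase · Input – IMP-1 dispensed at 0.2 nM · Timing – 15 min preincubation plus 25 min reaction at 25 °C · Signal – Epi-absorbance fluorescence, 480 nm excitation, 530 nm emission · Measure – percent IMP-1 inhibition derived from blank-referenced optical density · Controls – Enzyme-plus-DMSO low control, enzyme-free DMSO high control · Replication – singlicate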
IMP-1 inh-2: IMP-1 metallo-beta-lactamase inhibitors, confirmation, selectivity assay for selective VIM-2 inhibitor project, biochemical, epi-absorbance readout, triplicate | 1,300 tested, under 10 active | shares compounds with VIM-2 inhibitor | purified IMP-1, nitrocefin hydrolysis, epi-absorbance fluorescence | inhibition, % at 5.6 µM | AID 1856, 2009
VIM-2 FRET ctr: VIM-2 inhibitors in FRET format, confirmation, artefact control for selective VIM-2 inhibitor project, biochemical, epi-absorbance artifact exclusion. shares compounds with VIM-2 inhibitor. purified VIM-2, CCF2 FRET substrate hydrolysis. inhibition, % at 5.6 µM. 1,300 compounds, 23% hits;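 active = inhibition above the mean of all tested compounds plus 3 SD, cut at about 19% in these data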
TEM-1 inh: TEM-1 serine beta-lactamase inhibitors, counter-screen for VIM-2 inhibitor project, biochemical, epi-absorbance, HTS | shares compounds with VIM-2 inhibitor | Purified TEM-1, nitrocefin hydrolysis, epi-absorbance fluorescence | inhibition, % at 5.6 µM | 1,300 compounds, 3% hits | AID 1866, 2009;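 active = inhibition above that campaign's mean inhibition plus 3 SD, cut at about 0.46% in these data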
Target sequence (P62593 whole entry, looked up): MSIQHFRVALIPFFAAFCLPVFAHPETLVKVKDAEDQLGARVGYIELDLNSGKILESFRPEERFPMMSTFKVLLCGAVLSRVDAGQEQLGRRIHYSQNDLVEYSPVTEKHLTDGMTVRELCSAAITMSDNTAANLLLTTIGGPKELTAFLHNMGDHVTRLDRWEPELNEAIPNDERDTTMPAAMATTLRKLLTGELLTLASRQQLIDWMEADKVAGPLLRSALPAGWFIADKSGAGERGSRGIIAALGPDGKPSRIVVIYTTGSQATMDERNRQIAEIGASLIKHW
VIM-2 confirm 2: VIM-2 metallo-beta-lactamase inhibitors, confirmation, biochemical, epi-absorbance, hits shared with IMP-1 screen | shares compounds with VIM-2 inhibitor | purified VIM-2, nitrocefin hydrolysis | inhibition, % at 5.6 µM | 1,300 compounds, 96% hits | AID 2187, 2009;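 active = inhibition of the VIM-2 beta-lactamase enzyme above about 11% from the earlier first-round screen, limit read from the data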
Hits are given with their value; i = inactive; ? = inconclusive; nt = not tested or not shown; + = active, no number. Sampled rows, rich in hits. Any-hit rate of the full collection: about 2.2%. Unless noted, no rule for the calls is given here.

SMILES | eIF4H inh | VIM-2 inhibitor | MLLE-PAM2 inh | PABP polyA inh | IMP-1 inh-1 | IMP-1 inh-2 | VIM-2 FRET ctr | TEM-1 inh | VIM-2 confirm 2
COc1ccc(NC(=O)NNC(=O)c2ccc(-c3ccccc3)cc2)c(OC)c1 | i | i | i | i | i | nt | nt | nt | nt
Cc1ccccc1C(=O)c1cccn1CC(=O)O | i | 38 | i | i | i | i | 57 | 1.3 | 43
O=c1cc2oc3cc(O)c(O)cc3c(-c3ccccc3O)c-2cc1O | ? | i | i | ? | i | nt | nt | nt | nt
O=C(O)CONC(=O)c1cc(OCC(F)(F)F)ccc1OCC(F)(F)F | i | i | i | i | i | nt | nt | nt | nt
C=CCSc1nnc2nc3c(nn12)c1cc(C)ccc1n3CC=C | i | 14.7 | i | i | i | i | i | i | 19.3
CN(CCC#N)C(=O)c1cc2c(Cl)nc3ccccc3c2s1 | i | 20.2 | i | i | i | i | i | i | 25.3
COc1ccc(NC(=O)COc2cccc3c2CCN(Cc2cccnc2)C3=O)c(OC)c1 | i | 13.7 | i | i | i | i | i | i | 22.7
O=C(O)C1=C[C@@H](c2ccc(C(F)(F)F)cc2)C[C@@H](OCCCCO)O1 | nt | nt | i | nt | nt | nt | nt | nt | nt
Nc1nc(=S)c2ncn(C3OC(CO)C(O)C3O)c2[nH]1 (stereo not drawn) | 89 | 22 | i | + | i | i | 31 | i | 26
O=[N+]([O-])c1cc(CN2CCOCC2)c2cccnc2c1O | ? | 45.8 | nt | i | i | i | i | i | 49.4
O=C(CN1CCOCC1)n1c2c(c3ccccc31)CCCC2 | i | 13 | i | i | i | i | i | i | i
Cc1cccc(-c2cc3nc(C)c(C)c(NCCCn4ccnc4)n3n2)c1 | i | 35 | i | i | i | i | i | i | 49
CCCCN(CC)CCNC(=O)c1cc2c(C)nc3ccccc3c2o1 | i | 14.1 | i | i | i | i | i | i | 17.0
CCOC(=O)[C@H]1[C@H]2COc3ccc(Cl)cc3[C@@H]2N2C(=O)[C@@H](CO)NC(=O)[C@@]12C | nt | nt | i | nt | nt | nt | nt | nt | nt
Cc1c(OCC(=O)NCc2ccncc2)ccc2c3c(c(=O)oc12)CCCC3 | i | 49 | i | i | i | i | i | i | 63
COc1cccc(COC(=O)c2cc(=O)[nH]c3ccc(S(=O)(=O)N4CCOCC4)cc23)c1OC | nt | nt | i | nt | nt | nt | nt | nt | nt
Cc1nn(Cc2ccccc2Cl)c(C)c1C(=O)NCC(c1cccs1)N1CCOCC1 (stereo not drawn) | nt | nt | i | nt | nt | nt | nt | nt | nt
O=C(CCN=C1NS(=O)(=O)c2ccccc21)NCc1ccccc1F | nt | nt | i | nt | nt | nt | nt | nt | nt
Nc1c(N)c2ccccc2oc1=O | i | i | i | i | i | nt | nt | nt | nt
Cc1c(OCC(=O)N2CCC(C(N)=O)CC2)ccc2c3c(c(=O)oc12)CCCC3 | i | 12 | i | i | i | i | i | i | 19
Cc1ccc(S(=O)(=O)N2[C@H](C(C)C)[C@H]3[C@H]4C(=O)N(c5ccccc5)C(=O)[C@H]4CC(=O)[C@H]3[C@@H]2c2ccccc2)cc1 | nt | nt | i | nt | nt | nt | nt | nt | nt
OC1=C(O)c2nc3cc(C(F)(F)F)ccc3nc21 | i | 16.7 | i | i | i | i | i | i | i
COCCNC(=O)c1cc2c(=O)[nH]c3ccccc3c2s1 | i | i | i | i | i | nt | nt | nt | nt
CCn1c2ccccc2c2nnc(SCc3ccccc3)nc21 | i | i | i | i | i | nt | nt | nt | nt
Cc1ccccc1CN1CCN(Cc2cc3ccccc3o2)CC1CCO (stereo not drawn) | i | i | i | i | i | nt | nt | nt | nt
SMILES | eIF4H inh | VIM-2 inhibitor | MLLE-PAM2 inh | PABP polyA inh | IMP-1 inh-1 | IMP-1 inh-2 | VIM-2 FRET ctr | TEM-1 inh | VIM-2 confirm 2
CC(NC(=S)NCCc1ccccc1)C(c1cccs1)N1CCN(Cc2ccccc2)CC1 (stereo not drawn) | i | i | i | i | i | nt | nt | nt | nt
Cc1ccc(Cl)cc1Nc1nc(-c2sc(NC(=O)c3cccc(Cl)c3)nc2C)cs1 | i | i | nt | i | i | nt | nt | nt | nt
CCCc1cc(=O)oc2cc(C)cc(OCC(=O)Nc3ccc(CN4CCOCC4)cc3)c12 | i | 14 | i | i | i | i | i | i | 20
N#CCSc1nc2cc(C(=O)N3CCC(C(N)=O)CC3)ccc2c2nc3ccccc3n12 | i | 24 | i | i | i | i | i | i | 40
O=c1c2cccc3c2c(nn1CN1CCOCC1)-c1ccccc1-3 | i | 26 | i | i | i | i | i | i | 33
CC1=C(C)/C(=N\OS(=O)(=O)c2ccccc2)C=CC1=O | i | i | i | i | i | nt | nt | nt | nt
COC(=O)c1c(NC(=O)c2ccco2)sc2c1CC(C)(C)NC2(C)C | i | 13.5 | i | i | i | i | i | i | 17.1
O=C(O)c1ccccc1/C=N/n1c(C2CCCCC2)n[nH]c1=S | i | 15.3 | i | i | i | i | 31.7 | i | 21.2
Cc1cc(C)c2c(c1)c1nnc(SCCN3CCCCC3)nc1n2C | i | 23 | i | i | i | i | i | i | 33
CC(Nc1cccc(F)c1)C(=O)Nc1ccc(S(N)(=O)=O)cc1 (stereo not drawn) | i | i | i | i | i | nt | nt | nt | nt
COc1ccc2nc(C)cc(Nc3ccc(N4CCN(C)CC4)cc3)c2c1 | i | 90.0 | i | i | i | i | i | i | 90.7
COc1cc(-c2nc3ccc(N4CCN(C)CC4)cc3[nH]2)cc(OC)c1OC | i | 12.6 | i | i | i | i | i | i | 25.9
O=C(NCc1ccncc1)C(=O)NCC1OCCN1S(=O)(=O)c1ccccc1 (stereo not drawn) | nt | nt | i | nt | nt | nt | nt | nt | nt
Oc1c(Cl)cc(CN2CCOCC2)c2cccnc12 | nt | nt | i | nt | nt | nt | nt | nt | nt
CN1CCN(c2ccc(NC(=O)c3ccc(-c4cccc([N+](=O)[O-])c4)o3)cc2)CC1 | i | 42 | i | i | i | i | i | i | 64
COc1ccc(C2(CNS(=O)(=O)c3ccc(C)cc3)CCOCC2)cc1 | i | i | i | i | i | nt | nt | nt | nt
CCc1c(C)nc2c(-c3ccccc3OC)c(C)[nH]n2c1=O | i | i | i | i | i | nt | nt | nt | nt
Cc1cc(C)c(C#N)c(SCC(=O)c2ccccc2)n1 | i | i | i | i | i | nt | nt | nt | nt
[O-]c1n[n+](-c2ccc(Cl)cc2)cc2ccccc12 | i | 19.1 | i | i | i | i | i | i | i
